High-throughput results: PubChem, several laboratories
ABCB6 inh 2: ABCB6 transporter inhibitors, primary screen, K562-ABCB6 cells, flow cytometry, MLPCN library; ATP-binding cassette sub-family B member 6 (Homo sapiens), Q9NP58; K562-ABCB6 porphyrin accumulation, 1 h; hits give low values; fluorescence ratio to DMSO, % at 10 µM; hit rate 0.19% among 360,000; AID 602162, 2011;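 active = fluorescence ratio to DMSO below 75%, the collection mean minus 3 SD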;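 note: signal is porphyrin accumulated inside mitochondria; lower ratio means ABCB6 inhibition with less porphyrin fluorescence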
VLA-4 inh: inhibition in human VLA-4 binding assay, primary screen, VLA-4 allosteric modulator project, MLPCN library, flow cytometry, VLA-4 expressing cells. Integrin alpha-4 (Homo sapiens), P13612. ligand binding flow cytometry. inhibition, % (about 7 µM as worked out from the volumes in the protocol). hit rate 0.2% among 330,000; in the data active = inhibition above about 50%
FGF22 binding: binders of human FGF22 protein, primary screen, FGF22 synaptogenesis inhibitor project, biophysical, thermal shift, single point. recombinant FGF22 thermal shift, SYPRO orange fluorescence; percent of sucrose octasulfate shift, DMSO zero. activity (Tm shift, normalised), % at 9.99 µM. hit rate 1.5% among 340,000. AID 651658, 2012;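 active = mean Tm shift, scaled 0 neutral to 100 positive control, at about 1.3% or above, every replicate too, limit read from the data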
Target sequence (Q9HCT0 whole entry, looked up): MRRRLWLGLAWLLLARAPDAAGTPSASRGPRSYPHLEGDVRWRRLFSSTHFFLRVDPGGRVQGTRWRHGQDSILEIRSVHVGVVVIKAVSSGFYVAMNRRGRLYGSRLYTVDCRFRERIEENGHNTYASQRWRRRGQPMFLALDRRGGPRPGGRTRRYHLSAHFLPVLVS
DAGLB inhibitor: DAGLB lipase inhibitors, primary screen, biochemical, fluorescence, HTS | inhibition, % at 5.17 µM | HEK293T DAGLB membrane lysate, EnzChek fluorogenic substrate | AID 504411, 2011 | hit rate 0.059% among 340,000 | Diacylglycerol lipase-beta (Homo sapiens), Q8NCG7; in the data active = inhibition above about 34%
Granule exo inh: LAMP-1 surface exposure blockers, TALL-104 cells – cell-based, flow cytometry, MLPCN library, primary screen. TALL-104 LAMP-1 surface exposure; cells stimulated with thapsigargin and PMA. inhibition, % at 10 µM. hit rate 0.66% among 360,000;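 active = inhibition above about 55%, limit read from the data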
MT1-MMP act inh: blockers of MT1-MMP proenzyme processing, primary screen, HT1080 RFP-PRO-GFP cells, GFP/RFP fluorescence; Matrix metalloproteinase-14 (Homo sapiens), P50281; GFP/RFP ratio fluorescence, overnight; percent of plate control window, DMSO zero; GFP/RFP ratio change, % at 20 µM; hit rate 0.061% among 360,000; AID 651647, 2012;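 active = GFP/RFP ratio change of at least 30% with cell ATP level not reduced by more than half and red fluorescence within 50% of control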
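Compound: 20 µM single dose, 1% DMSO / System: HT1080 RFP-PRO-GFP cells / Controls: DMSO and RFP-L50D-GFP cell wells / Read-out basis: GFP/RFP fluorescence ratio / Schedule: overnight compound exposure at 37 °C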
VLA-4 allo CP: retest of VLA-4 allosteric modulators, confirmation, cell-based, cherry-picked plates, U937, HUTS-21 LIBS antibody. AID 2813, 2010. shares compounds with VLA-4 inh. hit rate 2% among 1,300. inhibition, % at 6.7 µM. U937 cells, HUTS-21 LIBS mAb binding, flow cytometry; LDV ligand present at threefold Kd; in the data active = inhibition above about 40%
Hits are given with their value; ! = a repeat was not active. A selection: hits, their analogues and other compounds. The true share with any hit is near 2%.

For CCCCCCc1cc2cc(S(=O)(=O)c3ccc(Cl)cc3)c(=O)oc2cc1O the results were ABCB6 inh 2 inactive, VLA-4 inh inactive, FGF22 binding inactive, DAGLB inhibitor inactive, Granule exo inh inactive and MT1-MMP act inh inactive.
Screening COc1ccc(OC)c(C2CC(=O)Nc3cc(OC)c(OC)c(OC)c32)c1 (stereo not given) returned ABCB6 inh 2 inactive, VLA-4 inh inactive, DAGLB inhibitor inactive, Granule exo inh inactive, MT1-MMP act inh inactive and VLA-4 allo CP inactive.
CSc1nc(N)nc2c1ncn2CC(=O)N[C@H](C)c1cccc2ccccc12 was read as ABCB6 inh 2 inactive, VLA-4 inh 54, FGF22 binding inactive, DAGLB inhibitor inactive, Granule exo inh inactive, MT1-MMP act inh inactive and VLA-4 allo CP inactive.
Screening O=C1c2c(O)cc(O)cc2O[C@H](c2ccc(O)cc2)[C@H]1O returned ABCB6 inh 2 inactive, VLA-4 inh 50, FGF22 binding inactive, DAGLB inhibitor inactive, Granule exo inh inactive, MT1-MMP act inh inactive and VLA-4 allo CP inactive.
For CCn1ccnc1CN(C)Cc1cn(C)nc1-c1ccccc1F the results were ABCB6 inh 2 inactive, VLA-4 inh inactive, FGF22 binding inactive, DAGLB inhibitor inactive, Granule exo inh inactive, MT1-MMP act inh inactive and VLA-4 allo CP inactive.
For CCc1ccccc1NC(=O)C1NC(=O)CC1c1ccccc1 (stereo not given) the results were ABCB6 inh 2 inactive, VLA-4 inh 56, FGF22 binding inactive, DAGLB inhibitor inactive, Granule exo inh inactive, MT1-MMP act inh inactive and VLA-4 allo CP inactive.
For CC(C)=N/N=C(/c1ccc([N+](=O)[O-])cc1)C12CN3CN(CN(C3)C1)C2 the results were ABCB6 inh 2 inactive, VLA-4 inh inactive, FGF22 binding inactive, DAGLB inhibitor inactive, Granule exo inh inactive, MT1-MMP act inh inactive and VLA-4 allo CP inactive.
For Cc1ccc(NC(=O)c2ccc3nc(N4CCOCC4)sc3c2)c(Cl)c1 the results were ABCB6 inh 2 inactive, VLA-4 inh inactive, FGF22 binding inactive, DAGLB inhibitor inactive, Granule exo inh inactive, MT1-MMP act inh inactive and VLA-4 allo CP inactive.
`C[C@@H]1CCCCO[C@H](CN(C)S(=O)(=O)c2ccccc2)[C@@H](C)CN([C@@H](C)CO)C(=O)c2cc(NS(C)(=O)=O)ccc2O1` gave FGF22 binding inactive.
For CCSc1nc2ccccc2[nH]1 the results were ABCB6 inh 2 inactive, VLA-4 inh inactive, DAGLB inhibitor inactive, Granule exo inh inactive and MT1-MMP act inh inactive.
Screening C=C1C(O)[C@@H]2O[C@]3(CC[C@H](/C=C/C(C)[C@@H]4CC(C)=CC5(O[C@H](C[C@@](C)(O)CO)CCC5O)O4)O3)CC[C@H]2O[C@@H]1C(O)CC(C)[C@H]1OC2(CCCCO2)CCC1C (stereo not given in full) returned VLA-4 inh 54 and VLA-4 allo CP 52.
For C[C@@H]1CN([C@H](C)CO)C(=O)c2cc(NS(=O)(=O)c3ccccc3)ccc2O[C@@H](C)CCCCO[C@@H]1CN(C)S(=O)(=O)c1ccccc1 the results were FGF22 binding inactive.
For COc1ccc(-c2sc3ccccc3c2-c2ccc(OCCN(C)C)cc2)cc1 the results were ABCB6 inh 2 inactive, VLA-4 inh 67, FGF22 binding inactive, DAGLB inhibitor inactive, Granule exo inh inactive, MT1-MMP act inh inactive and VLA-4 allo CP 44.
Screening COCc1ccc(-c2ccc3c(c2)c(C#Cc2ccsc2)c(-c2cc(OC)cc(OC)c2)n3C)cc1 returned ABCB6 inh 2 inactive, VLA-4 inh inactive, FGF22 binding inactive, DAGLB inhibitor inactive, Granule exo inh inactive and MT1-MMP act inh inactive.
